Format in all cases: functional
The subject of one assay is Mus musculus. The assay can be described thus: Ratio of in vivo number of survivors / total infected. Also on record: reference not given here.
The subject of a further assay is Aspergillus fumigatus. In words: In vitro antifungal activity against Aspergillus fumigatus. The essentials:
(§1)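 Broth microdilution MIC in Sabouraud's glucose broth; final inocula 1 × 10^5 cells/mL (yeast) or 1 × 10^5 conidia/mL (mold and dermatophyte).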

For assay [1], the system named is Candida albicans. The assay can be described thus: Minimum effective concentration for inhibition of pseudomycelium formation in Candida albicans. To be noted: for minimal effective concentration: Candida albicans, read-out: MEC. An outline of the steps: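 C. albicans KE-2 (clinical isolate) at a final 1 × 10^6 yeast cells/mL in EMEM with 20% calf serum; compounds diluted by the same microtiter system as for MICs. After incubation, wells were Giemsa-stained (5% in phosphate buffer) and read by microscope. MEC is the lowest concentration preventing typical pseudomycelium formation.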

For a further assay, the system named is Trichophyton benhamiae. In words: In vitro antifungal activity against Trichophyton asteroides. An outline of the steps:
as §1

For assay [2], the system named is Candida albicans. In words: In vitro antifungal activity against Candida albicans. The settings on record: Candida albicans; read-out: MIC. An outline of the steps: as §1
[3] abbreviates: Aspergillus fumigatus, read-out: MIC.
The mark [4] stands for this setting: Trichophyton benhamiae, read-out: MIC.

Values after ≈ are worked out from the molar mass of the structure shown. Bounds are passed on as bounds.

For the molecule `O=C(c1ccc(Cl)cc1Cl)[C@](O)(Cn1cncn1)c1ccc(Cl)cc1Cl`, in the assay on Mus musculus, the No. of survivors is on record as 8. The MIC was greater than 100 µg/mL with Aspergillus fumigatus (setting [3]), 0.1 µg/mL (≈ 0.232 µM) with Trichophyton benhamiae (setting [4]) and greater than 100 µg/mL in the assay with Candida albicans [2]. Besides, the minimal effective concentration in the assay with Candida albicans [1] was 0.08 µg/mL.
As to `O=S1O[C@H](c2ccc(Cl)cc2Cl)[C@](Cn2cncn2)(c2ccc(Cl)cc2)O1` (some centres undefined), the No. of survivors in the assay with Mus musculus was determined as 7. Besides, the results for the MIC with Aspergillus fumigatus (setting [3]), with Trichophyton benhamiae (setting [4]) and in the assay on Candida albicans [2] were greater than 100 µg/mL, 0.1 µg/mL (≈ 0.225 µM) and 100 µg/mL (≈ 225 µM), respectively. The minimal effective concentration in the assay with Candida albicans [1] amounted to 0.02 µg/mL.
Turning to `CC(C)CC(=O)C(O)(Cn1cncn1)c1ccc(Cl)cc1` (centres undefined), the No. of survivors with Mus musculus was determined as 0. For the same molecule, the MIC in the assay with Aspergillus fumigatus (setting [3]) was 50 µg/mL (≈ 162 µM); in the assay on Trichophyton benhamiae (setting [4]), 0.1 µg/mL (≈ 0.325 µM); in the assay on Candida albicans [2], 100 µg/mL (≈ 325 µM). Also, in the assay on Candida albicans [1], the minimal effective concentration worked out at 0.04 µg/mL.
As to `O=C(c1ccccc1Cl)C(O)(Cn1cncn1)c1ccc(Cl)cc1` (centres undefined), in the assay with Mus musculus, the No. of survivors turned out to be 0. The values for the MIC with Aspergillus fumigatus (setting [3]), with Trichophyton benhamiae (setting [4]) and in the assay with Candida albicans [2] were greater than 100 µg/mL, 0.4 µg/mL (≈ 1.1 µM) and greater than 100 µg/mL, respectively. In addition, the minimal effective concentration in the assay on Candida albicans [1] was greater than 20 µg/mL.
As to `O=C(c1ccc(Cl)cc1)C(O)(Cn1ccnc1)c1ccc(Cl)cc1Cl` (centres undefined), the No. of survivors with Mus musculus came to 0. Further, the minimal inhibitory concentration (MIC) with Aspergillus fumigatus (setting [3]) is greater than 100 µg/mL; with Trichophyton benhamiae (setting [4]) it was 0.1 µg/mL (≈ 0.253 µM); in the assay on Candida albicans [2], greater than 100 µg/mL. Also, the minimal effective concentration in the assay on Candida albicans [1] is 2.5 µg/mL.
Take `O=C(C1CCCC1)C(O)(Cn1cncn1)c1ccc(Cl)cc1Cl` (centres undefined): the No. of survivors in the assay with Mus musculus is given as 0. For the same molecule, the MIC in the assay on Aspergillus fumigatus (setting [3]) is greater than 100 µg/mL; with Trichophyton benhamiae (setting [4]), 0.1 µg/mL (≈ 0.282 µM); in the assay with Candida albicans [2], 50 µg/mL (≈ 141 µM). Besides, the minimal effective concentration in the assay with Candida albicans [1] worked out at 0.02 µg/mL.
In the case of `CC(C)C(=O)C(O)(Cn1ccnc1)c1ccc(Cl)cc1Cl` (centres undefined), the No. of survivors in the assay with Mus musculus is on record as 1. Besides, the MIC is greater than 100 µg/mL with Aspergillus fumigatus (setting [3]), 0.1 µg/mL (≈ 0.306 µM) in the assay with Trichophyton benhamiae (setting [4]) and greater than 100 µg/mL in the assay on Candida albicans [2]. Also, the minimal effective concentration with Candida albicans [1] turned out to be 0.04 µg/mL.
Take `O=C(c1ccccc1Cl)C(O)(Cn1cncn1)c1ccc(Cl)cc1Cl` (centres undefined): the No. of survivors in the assay on Mus musculus was 8. For the same molecule, the MIC in the assay on Aspergillus fumigatus (setting [3]) was greater than 100 µg/mL; in the assay with Trichophyton benhamiae (setting [4]) it was 0.1 µg/mL (≈ 0.252 µM); in the assay with Candida albicans [2], greater than 100 µg/mL. The minimal effective concentration with Candida albicans [1] is 0.04 µg/mL.
As for `O=C(c1ccc(Cl)cc1Cl)C(O)(Cn1cncn1)c1ccccc1Cl` (centres undefined), in the assay with Mus musculus, the No. of survivors stood at 7. The MIC in the assay on Aspergillus fumigatus (setting [3]) is 100 µg/mL (≈ 252 µM); in the assay on Trichophyton benhamiae (setting [4]), 0.1 µg/mL (≈ 0.252 µM); with Candida albicans [2], 100 µg/mL (≈ 252 µM). For the same molecule, in the assay on Candida albicans [1], the minimal effective concentration was 0.31 µg/mL.
`OC(c1ccccc1Cl)C(O)(Cn1cncn1)c1ccccc1Cl` (centres undefined): in the assay with Mus musculus, the No. of survivors is 2. In addition, the MIC in the assay on Aspergillus fumigatus (setting [3]) amounted to 6.3 µg/mL (≈ 17.3 µM); in the assay on Trichophyton benhamiae (setting [4]) it was 0.1 µg/mL (≈ 0.275 µM); with Candida albicans [2], 100 µg/mL (≈ 275 µM). Also, the minimal effective concentration with Candida albicans [1] was 0.08 µg/mL.
In the same order, the values of `O=C1O[C@H](c2ccccc2Cl)[C@@](Cn2cncn2)(c2ccccc2Cl)O1` are 0, greater than 100 µg/mL, 12.5 µg/mL (≈ 32 µM), greater than 100 µg/mL and 0.31 µg/mL.
On to `CCCC(O)(Cn1cncn1)C(=O)c1ccc(Cl)cc1Cl` (centres undefined), for which, in the assay on Mus musculus, the No. of survivors is 1. Moreover, the MIC was 50 µg/mL (≈ 152 µM) with Aspergillus fumigatus (setting [3]), 0.4 µg/mL (≈ 1.22 µM) in the assay on Trichophyton benhamiae (setting [4]) and greater than 100 µg/mL in the assay with Candida albicans [2]. Further, the minimal effective concentration in the assay with Candida albicans [1] is 1.25 µg/mL.
In the same order, the values of `O=C1O[C@H](c2ccc(Cl)cc2Cl)[C@@](Cn2cncn2)(c2ccc(Cl)cc2)O1` are 8, greater than 100 µg/mL, 0.1 µg/mL (≈ 0.235 µM), 50 µg/mL (≈ 118 µM) and 0.63 µg/mL.
In the same order, the values of `O=S1O[C@H](c2ccc(Cl)cc2Cl)[C@@](Cn2cncn2)(c2ccc(Cl)cc2)O1` (some centres undefined) are 5, greater than 100 µg/mL, 0.1 µg/mL (≈ 0.225 µM), 100 µg/mL (≈ 225 µM) and 0.08 µg/mL.
Regarding `Cc1ccc(C(=O)C(O)(Cn2cncn2)c2ccccc2Cl)cc1` (centres undefined), the No. of survivors in the assay with Mus musculus was 1. The values for the MIC with Aspergillus fumigatus (setting [3]), with Trichophyton benhamiae (setting [4]) and with Candida albicans [2] were greater than 100 µg/mL, 0.8 µg/mL (≈ 2.34 µM) and greater than 100 µg/mL, respectively. For the same molecule, the minimal effective concentration with Candida albicans [1] was found to be 2.5 µg/mL.
Consider `CC(=O)C(O)(Cn1cncn1)c1ccc(Cl)cc1Cl` (centres undefined), for which the No. of survivors in the assay with Mus musculus is listed as 2. The results for the MIC in the assay with Aspergillus fumigatus (setting [3]), in the assay with Trichophyton benhamiae (setting [4]) and with Candida albicans [2] were 50 µg/mL (≈ 167 µM), 0.2 µg/mL (≈ 0.666 µM) and greater than 100 µg/mL, respectively. In addition, the minimal effective concentration in the assay on Candida albicans [1] came to 0.04 µg/mL.
In the same order, the values of `O=C(c1ccc(Cl)cc1Cl)C(O)(Cn1ccnc1)c1ccc(Cl)cc1Cl` (centres undefined) are 1, 25 µg/mL (≈ 58.1 µM), 0.1 µg/mL (≈ 0.232 µM), 50 µg/mL (≈ 116 µM) and 5 µg/mL.
`CC(O)(c1ccc(F)cc1)C(O)(Cn1cncn1)c1ccc(F)cc1` (stereo in doubt; 160): in the assay with Mus musculus, the No. of survivors worked out at 2. Moreover, the MIC was determined as 25 µg/mL (≈ 72.4 µM) in the assay on Aspergillus fumigatus and 0.1 µg/mL (≈ 0.29 µM) with Trichophyton benhamiae. In the assay on Candida albicans [1], this molecule yielded an MEC of 0.16 µg/mL.

These data come from ChEMBL document CHEMBL1123760, “Synthesis and oral antifungal activity of novel azolylpropanolones and related compounds” (1987).
